Measurements reported in ChEMBL document CHEMBL1212914, “A novel water-soluble gossypol derivative increases chemotherapeutic sensitivity and promotes growth inhibition in colon cancer” (J Med Chem, 2010).
Several values for one entry are separate records, joined by “and”; a condition that tells them apart may be missing. Equal values may be shown once. Activity calls are given as the source filed them. No cut-off for these calls is given here.

What was measured:
[1] = system: CT26; experiment: Cytotoxicity against mouse CT26 cells assessed as cell viability at 2 uM after 120 hrs by […]; type: functional; settings: CT26, 120 h, read-out: Activity
Summary of the method: (§1)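 CT26 cells were seeded at 2 × 10^3 per well and, after adherence, exposed to 2, 5, 10 or 20 μM for up to 120 h. Viability was read with a Cell Titer 96 Aqueous One Solution proliferation kit rather than MTT.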

[2] = system: 4T1; experiment: Cytotoxicity against mouse 4T1 cells after 72 hrs by MTT assay; type: functional, cell-based
Summary of the method: (§2)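 Compounds dissolved in DMSO; cells seeded at 5 × 10^3 per well and treated after adherence with a range of concentrations for 72 h, with DMSO as negative control. MTT was added for 4 h at 37 °C in the dark, formazan dissolved in DMSO, and absorbance read. IC50 (μM) was calculated as the mean of three independent experiments.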

[3] = system: CT26; experiment: Induction of apoptosis in mouse CT26 cells assessed as reduction of Bcl-2 protein level at 5 to 10 uM after 24 hrs by immunoblotting; type: functional, cell-based
Summary of the method: (§3)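 CT26 cells were exposed to 5 or 10 μM for the indicated times, with DMSO as control. Lysates were run on 10% SDS-PAGE and transferred to nitrocellulose. Blots were probed overnight at 4 °C for Bcl-2 and Bcl-xL, with β-actin as loading control, and detected by HRP chemiluminescence. Experiments were repeated three times.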

[4] = system: HCT-116; experiment: Cytotoxicity against human HCT116 cells after 72 hrs by MTT assay; type: functional, cell-based; summary of the method: as §2
[5] = system: A549; experiment: Cytotoxicity against human A549 cells after 72 hrs by MTT assay; type: functional, cell-based; settings: A549, 72 h; summary of the method: as §2
[6] = system: Mus musculus; experiment: Toxicity in BALB/c mouse assessed as weight loss at 120 umol/kg, po administered daily once for 12 days; type: organism-based; settings: in vivo, 288 h
Summary of the method: (§4)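 Male BALB/c mice aged 6-8 weeks, n = 6 per group, received 120 μmol/kg by gavage once daily for 12 days in 10% ethanol, with 10% ethanol alone as the control. Survival was followed over time, and mice were weighed at day 12 and then sacrificed. Small intestine was paraffin-embedded, cut into 5 μm sections, H&E-stained and examined by light microscopy. Student's t test was used.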

[7] = system: CT26; experiment: Induction of apoptosis in mouse CT26 cells at 5 to 10 uM by TUNEL assay; type: functional, cell-based; settings: TDE = time-dependent effect
Summary of the method: (§5)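 After treatment at various concentrations and times, CT26 cells were PBS-washed and fixed in 4% paraformaldehyde for 1 h at room temperature. They were permeabilized for 2 min on ice, then incubated with TUNEL reaction mixture for 1 h at 37 °C in the dark and counterstained with DAPI. TUNEL-positive cells were counted by fluorescence microscopy in five random fields and averaged; DMSO served as control.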

[8] = system: CT26; experiment: Induction of apoptosis in mouse CT26 cells assessed as reduction of Bcl-xL mRNA level at 10 uM after 24 hrs by RT-PCR analysis; type: functional, cell-based
[9] = Solubility of the compound in 100 gram of water; type: physicochemical; settings: buffer
Summary of the method: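 Water solubility was measured at 37 °C as the mass of compound dissolving in 100 g of H2O.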

[10] = system: CT26; experiment: Induction of apoptosis in mouse CT26 cells assessed as inhibition of Bcl-2-Bax interaction at 20 uM after 24 hrs by immunoprecipitation analysis; type: functional, cell-based
Summary of the method: (§6)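 CT26 cells were treated for 24 h, with DMSO as control, then lysed in Triton X-100 buffer for 30 min at 4 °C. Lysates were immunoprecipitated overnight at 4 °C with anti-Bcl-2 or anti-Bcl-xL antibody plus protein A-agarose. Eluates were western-blotted for Bax (Bcl-2 pulldown) or Bim (Bcl-xL pulldown).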

[11] = system: Mus musculus; experiment: Toxicity in BALB/c mouse assessed as induction of small intestine damage at 120 umol/kg, po administered daily once for 12 days; type: organism-based; settings: in vivo, 288 h; summary of the method: as §4
[12] = system: SW-620; experiment: Cytotoxicity against human SW620 cells after 72 hrs by MTT assay; type: functional, cell-based; summary of the method: as §2
[13] = system: CT26; experiment: Cytotoxicity against mouse CT26 cells after 72 hrs by MTT assay; type: functional, cell-based; summary of the method: as §2
[14] = system: PC-3; experiment: Cytotoxicity against human PC3 cells after 72 hrs by MTT assay; type: functional, cell-based; summary of the method: as §2
[15] = system: Serum; experiment: Metabolic stability of the compound in mouse serum after 30 mins; type: ADME, cell-free; settings: 0.5 h
Summary of the method: (§7)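 The compound was incubated for 30 min in PBS (pH 7.2-7.4) or in human or mouse serum, and the amount remaining was analyzed by HPLC.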

[16] = system: CT26; experiment: Induction of apoptosis in mouse CT26 cells assessed as reduction of Bcl-xL protein level at 5 to 10 uM after 24 hrs by immunoblotting; type: functional, cell-based; summary of the method: as §3
[17] = system: CT26; experiment: Cytotoxicity against mouse CT26 cells assessed as cell viability at 20 uM after 48 hrs […]; type: functional; settings: CT26, 48 h, read-out: Activity; summary of the method: as §1
[18] = system: CT26; experiment: Cytotoxicity against mouse CT26 cells at 5 to 10 uM after 24 hrs by […]; type: functional, cell-based; summary of the method: as §1
[19] = Chemical stability of the compound in phosphate buffered saline at pH 7.2 to 7.4 after 30 mins; type: physicochemical; settings: buffer, pH 7.2, 0.5 h; summary of the method: as §7
[20] = system: CT26; experiment: Cytotoxicity against mouse CT26 cells assessed as cell viability at 20 uM after 24 hrs by […]; type: functional; settings: CT26, 24 h, read-out: Activity; summary of the method: as §1
[21] = system: CT26; experiment: Induction of apoptosis in mouse CT26 cells assessed as reduction of Bcl-2 mRNA level at 10 uM after 24 hrs by RT-PCR analysis; type: functional, cell-based
[22] = system: CT26; experiment: Induction of apoptosis in mouse CT26 cells after 24 to 72 hrs by TUNEL assay; type: functional, cell-based; summary of the method: as §5
[23] = system: CT26; experiment: Induction of apoptosis in mouse CT26 cells assessed as inhibition of Bcl-xL-Bim interaction at 20 uM after 24 hrs by immunoprecipitation analysis; type: functional, cell-based; summary of the method: as §6
[24] = system: MDA-MB-435; experiment: Cytotoxicity against human MDA-MB-435 cells after 72 hrs by MTT assay; type: functional, cell-based; summary of the method: as §2
[25] = system: Serum; experiment: Metabolic stability of the compound in human serum after 30 mins; type: ADME, cell-free; settings: 0.5 h; summary of the method: as §7
[26] = system: CT26; experiment: Cytotoxicity against mouse CT26 cells assessed as complete cell death at 20 uM after 72 hrs by […]; type: functional, cell-based; summary of the method: as §1
[27] = system: CT26; experiment: Cytotoxicity against mouse CT26 cells at 2 to 20 uM by […]; type: functional, cell-based; settings: TDE = time-dependent effect; summary of the method: as §1
[28] = system: CT26; experiment: Antitumor activity against mouse CT26 cells xenografted in BALB/c mouse assessed as decrease of tumor volume at 10 umol/kg, po for 12 consecutive days; type: functional, organism-based
Summary of the method: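 Male BALB/c mice (6-8 weeks) received 5 × 10^5 CT26 cells subcutaneously in the right flank. At 60 mm3, tumor-bearing mice were randomized (n = 4 per group) and dosed by gavage at 10 μmol/kg daily for 12 days in 10% ethanol, with vehicle as control. Tumors were measured every 2 days by caliper; volume = length × width × width × π/6.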

[29] = system: MCF7; experiment: Cytotoxicity against human MCF7 cells after 72 hrs by MTT assay; type: functional, cell-based; summary of the method: as §2
[30] = system: B16-F10; experiment: Cytotoxicity against mouse B16F10 cells after 72 hrs by MTT assay; type: functional, cell-based; summary of the method: as §2
[31] = system: Mus musculus; experiment: Toxicity in BALB/c mouse assessed as mortality at 120 umol/kg, po administered daily once for 12 days; type: organism-based; settings: in vivo, 288 h; summary of the method: as §4
[32] = system: Mus musculus; experiment: Toxicity in BALB/c mouse assessed as mortality at 120 umol/kg, po administered daily once for 12 days measured on day 8; type: organism-based; settings: in vivo, 288 h; summary of the method: as §4
[33] = system: MCF-7 (Homo sapiens); experiment: Cytotoxicity against human MCF-7 cells after 72 hrs by MTT assay; settings: MCF-7, 72 h

Structure (SMILES) | IC50 ([2]; Mus musculus, 4T1, 72 h) [µM] | IC50 ([4]; Homo sapiens, HCT-116, 72 h) [µM] | IC50 [5] [µM] | solubility [9] [g] | Activity [11] | IC50 ([12]; Homo sapiens, SW-620, 72 h) [µM] | IC50 ([13]; Mus musculus, CT26, 72 h) [µM] | IC50 ([14]; Homo sapiens, PC-3, 72 h) [µM] | IC50 ([24]; Homo sapiens, MDA-MB-435, 72 h) [µM] | IC50 ([29]; Homo sapiens, MCF7, 72 h) [µM] | IC50 ([30]; Mus musculus, B16-F10, 72 h) [µM] | further results
CC1=C(C2=C(C)C(=O)c3c(c(/C=N/[C@@H]4C(=O)N5[C@@H]4SC(C)(C)[C@@H]5C(=O)[O-])c(O)c(O)c3C(C)C)C2=O)C(=O)c2c(/C=N/[C@@H]3C(=O)N4[C@@H]3SC(C)(C)[C@@H]4C(=O)[O-])c(O)c(O)c(C(C)C)c2C1=O.[Na+].[Na+] | 28.2 | 17.4 | 8.77 | 9.25 | Non-toxic | 6.56 | 6.59 | 29.5 | > 40 | 29.1 | 11.1 | viability at 2 µM [1]: > 90%; Activity [3]: Active; Activity [6]: Non-toxic; Activity [7]: tde; Activity [8]: inactive; Activity [10]: Active; Stability [15]: Stable; Activity [16]: Active; viability at 20 µM [17]: 60%; Activity [18]: Active; Stability [19]: Stable; viability at 20 µM [20]: 80%; Activity [21]: inactive; Activity [22]: Dose-dependent effect; Activity [23]: Active; Stability [25]: Stable; Activity [26]: Active; Activity [27]: tde; Activity [28]: Active
CCC(C)[C@H](/N=C/c1c(O)c(O)c(C(C)C)c2cc(C)c(-c3c(C)cc4c(C(C)C)c(O)c(O)c(/C=N/[C@H](C(=O)O)C(C)CC)c4c3O)c(O)c12)C(=O)O (stereo partly drawn) | > 40 | 34.9 | 14.8 |  |  | 22.6 | 18.4 | > 40 | > 40 | 28.5 | 19.9 | 
Cc1cc2c(C(C)C)c(O)c(O)c(C=O)c2c(O)c1-c1c(C)cc2c(C(C)C)c(O)c(O)c(C=O)c2c1O [GOSSYPOL] | 18.8 |  |  | < 0.001 | Toxic |  |  |  |  | 12.6 |  | Activity [31]: Non-toxic; IC50 ([2]; 4t1): 21.5 µM; IC50 ([4]; hct-116): 3.33 µM and 22 µM; IC50 ([12]; sw-620): 17.2 µM; IC50 ([13]; ct26): 2.21 µM and 13.6 µM; IC50 ([14]; pc-3): 9.14 µM and 22.4 µM; Activity [32]: Toxic; IC50 [33]: 12.6 µM; IC50 ([24]; mda-mb-435): 11.8 µM and 33.2 µM; IC50 ([29]; mcf7): 21.6 µM; IC50 ([30]; b16-f10): 5.54 µM and 18 µM
CC/C(C)=C(\NCc1c(O)c(O)c(C(C)C)c2cc(C)c(-c3c(C)cc4c(C(C)C)c(O)c(O)c(CN/C(C(=O)O)=C(/C)CC)c4c3O)c(O)c12)C(=O)O | > 40 | 23.4 | 13.2 |  |  | 11.8 | 11.9 | > 40 | > 40 | 25.8 | 20.1 | 
